Data reported in ChEMBL document CHEMBL1138243, “Design of mechanism-based inhibitors of transthyretin amyloidosis: studies with biphenyl ethers and new structural templates” (J Med Chem, 2007).
Active and inactive are the calls of the source. The rule behind the calls is not given here.

Legend:
Transthyretin [1] = biological target: T1, Transthyretin (Homo sapiens, UniProt P02766); experiment: Inhibition of transthyretin fibril formation at pH 4.4 at 50 uM; format: functional; design: scale not given: the % may be the effect or the level left
Transthyretin [2] = biological target: T1, Transthyretin; experiment: Inhibition of fibril elongation of preformed transthyretin at […] after 72 hrs by turbidity assay; format: functional
[3] = Cytotoxicity against TTR-induced […] cells assessed as viability at 50 uM after 72 hrs; format: functional; settings: Mus musculus, N2a, read-out: Activity
Transthyretin [4] = biological target: T1, Transthyretin; experiment: Stabilization of urea-induced transthyretin dissociation at 5.4 uM at pH 7.2 after […] relative to control
Transthyretin [5] = biological target: T1, Transthyretin; experiment: Inhibition of transthyretin fibril formation at pH 4.4 at 100 uM; format: functional
In short: (§1)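 Library screen of acid-mediated TTR fibril formation at pH 4.4 with inhibitor at 100 µM. TTR was at 7.2 µM.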

Transthyretin [6] = biological target: T1, Transthyretin; experiment: Inhibition of transthyretin amyloidosis assessed as fibril formation pH 4.4 at 100 uM; format: functional; in short: as §1
Transthyretin [7] = biological target: T1, Transthyretin; experiment: Inhibition of transthyretin amyloidosis assessed as fibril formation at 7.2 uM at pH 4.4 relative to control; format: functional; design: scale not given: the % may be the effect or the level left
In short: (§2)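 WT TTR tetramer (7.2 µM) in pH 7 phosphate/KCl/EDTA was preincubated 1 h at 25 °C with inhibitor (7.2 or 21.6 µM; 1:1 or 1:3) in 1% DMSO. It was then diluted with pH 4.4 acetate/KCl/EDTA buffer and held stagnant 72 h at 37 °C. Turbidity was read at 340 nm as % fibril formation versus untreated (100%). Mean of five experiments.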

Transthyretin [8] = biological target: T1, Transthyretin; experiment: Inhibition of transthyretin amyloidosis assessed as fibril formation at 21.6 uM at pH 4.4 relative to control; format: functional; design: scale not given: the % may be the effect or the level left; in short: as §2
Transthyretin [9] = biological target: T1, Transthyretin; experiment: Inhibition of transthyretin fibril formation assessed as turbidity at 21.6 uM at pH 4.4 after 3 hrs; format: functional
In short: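 Kinetics run with 7.2 µM TTR plus 21.6 µM inhibitor at pH 4.4, 37 °C. Turbidity at 340 nm was followed for 3 h. Initial fibrillization rate came from the linear slope of A340 versus time. Three experiments in triplicate.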

Neuro2a = experiment: Cytotoxicity against […] cells at 50 uM; format: functional, cell-based; settings: Mus musculus

Structure (SMILES) | inhibition (Transthyretin [5]) [%] | percent fibril formation relative to control (Transthyretin [6]) [%] | other results
COc1cc(CO)ccc1Oc1ccccc1 |  |  | Activity (Transthyretin [1]): 61.2%
Oc1ccccc1-c1nnc(S)o1 | 86.2 | 13.8 | Activity (Transthyretin [2]): Active; viability at 50 µM [3]: 86%; Activity (Transthyretin [4]): < 5%; Activity (Transthyretin [7]): 21%; Activity (Transthyretin [8]): 0%; inhibition (Transthyretin [9]): > 80%; Activity (Neuro2a): Not toxic
COc1cc(C=O)ccc1Oc1ccc([N+](=O)[O-])cc1[N+](=O)[O-] |  |  | Activity (Transthyretin [1]): 66%
O=Cc1ccc(Oc2ccc([N+](=O)[O-])cc2[N+](=O)[O-])c(O)c1 |  |  | Activity (Transthyretin [1]): 40.5%
COc1cc(C(=O)O)ccc1Oc1ccc([N+](=O)[O-])cc1[N+](=O)[O-] |  |  | Activity (Transthyretin [1]): 48%
COc1cc(COC(C)=O)ccc1Oc1ccc([N+](=O)[O-])cc1[N+](=O)[O-] |  |  | Activity (Transthyretin [1]): 69%
O=Cc1ccc(Oc2ccccc2)c(O)c1 |  |  | Activity (Transthyretin [1]): 112%
O=C(O)c1ccc(Oc2ccc([N+](=O)[O-])cc2[N+](=O)[O-])c(O)c1 |  |  | Activity (Transthyretin [1]): 75%
CCN1C(=O)/C(=C/c2ccc(N(CC)CC)cc2O)SC1=S | 0 | 177 | 
Cc1ccccc1C1=N/C(=C\c2sccc2C)C(=O)O1 | 0 | 115 | 
O=C1/C(=C\c2ccc(-c3ccc(Cl)cc3)o2)SC(=S)N1c1cccc(Cl)c1 | 0 | 107 | 
CCC(=O)NC(c1ccc2c(c1)OCO2)c1cc(Cl)c2cccnc2c1O (stereo not drawn) | 58.1 | 41.9 | 
Cc1nc2c(ccc3ccccc32)c(O)c1CN1CCCC1 | 33.1 | 66.9 | 
Cc1ccc2nc(NC(=O)c3ccccc3O)sc2c1 | 0 | 368 | 
Oc1ccc(-c2n[nH]c(=S)o2)cc1 | 80.8 | 19.2 | 
COc1cc(CO)ccc1Oc1ccc([N+](=O)[O-])cc1[N+](=O)[O-] |  |  | Activity (Transthyretin [1]): 28%
O=C(O)C1CSC(c2ccc(Cl)c(Cl)c2)N1 (stereo not drawn) | 0 | 102 | 
O=C(O)CCc1nc(-c2cccs2)no1 | 67.9 | 32.1 | 
Cc1ccc(/C=c2/sc3nc4ccccc4n3c2=O)cc1 | 0 | 125 | 
CCc1ccc(Oc2cc(F)nc(N)n2)cc1 | 9.71 | 10.4 | 

Structure (SMILES) | inhibition (Transthyretin [5]) [%] | percent fibril formation relative to control (Transthyretin [6]) [%] | other results
O=C(O)c1ccc(Cl)c(N2C(=O)C3C4CCC(C4)C3C2=O)c1 (stereo in doubt; 33) | 37.8 | 62.2 | 
O=C(c1cc(-c2ccc(Cl)s2)nc2ccccc12)N1CCOCC1 | 0 | 156 | 
COc1cc(CO)ccc1Oc1ccc([N+](=O)[O-])cc1 |  |  | Activity (Transthyretin [1]): 89.5%
O=C1CSC(c2ccc(Cl)cc2Cl)N1c1ccc(Cl)cc1 (stereo not drawn) | 79.7 | 20.3 | 
Nc1nc(F)cc(Oc2ccc(F)cc2)n1 | 16 | 84 | 
COc1cc(C2NC(C(=O)O)CS2)ccc1O (stereo not drawn) | 0 | 116 | 
O=C(NC(c1ccco1)c1cc(Cl)c2cccnc2c1O)c1cccnc1 (stereo not drawn) | 63.3 | 36.7 | 
Cc1nc2ccc(Cl)cc2c(O)c1CN1CCCC1 | 18.2 | 81.8 | 
CCOC(=O)c1sc(=S)n(-c2cccc3ccccc23)c1N | 0 | 146 | 
FC(F)(F)c1cccc(NC(=S)N(CCCN2CCCCC2)Cc2cccs2)c1 | 13.3 | 86.7 | 
CCCCC1NC(C(=O)O)CS1 (stereo not drawn) | 0 | 128 | 
CC(C)C(=O)NC(c1ccccc1)c1ccc2cccnc2c1O (stereo not drawn) | 95.4 | 4.6 | 
CCN(CC)CCCN(Cc1ccco1)C(=S)Nc1ccc(OC)cc1 | 0 | 107 | 
O=c1/c(=C\c2ccccc2Cl)sc2nc3ccccc3n12 | 29.1 | 71 | 
O=C(O)c1ccc(Cl)c(N2C(=O)C3C4CCC(C4)C3C2=O)c1 (stereo in doubt; 34) | 0 | 104 | 
O=C(O)C1CSC(c2ccc(Cl)cc2Cl)N1 (stereo not drawn) | 77.7 | 22.3 | 
O=C1/C(=C\c2ccco2)SC(=S)N1c1cccc(F)c1 | 0 | 340 | 
Cc1nc2c(C(=O)NCc3ccc(F)cc3)cnn2c(O)c1Cc1ccccc1F | 53.1 | 46.9 | 
Nc1nc(Cl)cc(Oc2ccccc2F)n1 | 47.6 | 52.4 | 
Cc1ccc2nc(-c3ccc(Cl)s3)c(Nc3ccc(Cl)cc3)n2c1 | 0 | 113 | 

Structure (SMILES) | inhibition (Transthyretin [5]) [%] | percent fibril formation relative to control (Transthyretin [6]) [%] | other results
COc1cc(CCl)ccc1Oc1ccc([N+](=O)[O-])cc1[N+](=O)[O-] |  |  | Activity (Transthyretin [1]): 79%
COc1cc(/C=C2\SC(=S)N(c3ccc(O)cc3)C2=O)ccc1O | 0 | 230 | 
O=C(O)C1CSC(c2cccnc2)N1 (stereo not drawn) | 0 | 144 | 
Nc1nc(F)cc(Oc2ccccc2F)n1 | 45.6 | 54.4 | 
Clc1ccc2nc(-c3ccc(Cl)s3)c(NC3CCCCC3)n2c1 | 0 | 138 | 
O=c1c2ccccc2nc2sc(Nc3ccc(F)cc3F)nn12 | 102 | -2.03 | 
Oc1cc(CCl)ccc1Oc1ccc(Cl)cc1Cl |  |  | viability at 50 µM [3]: 86%; Activity (Transthyretin [4]): < 5%; Activity (Transthyretin [1]): 0%; Activity (Transthyretin [7]): 5%; Activity (Transthyretin [8]): 0%; inhibition (Transthyretin [9]): > 80%; Activity (Neuro2a): Not toxic
Oc1ccc(-c2nc3ncccn3c2Nc2ccc(Cl)cc2)cc1 | 0 | 135 | 
O=C(NC(c1ccccc1)c1cc(Cl)c2cccnc2c1O)c1cccnc1 (stereo not drawn) | 70.4 | 29.6 | 
COc1ccc(NC(=S)N(CCCN2CCOCC2)Cc2cccs2)cc1 | 0 | 102 | 
O=C1OC(c2ccc(Cl)cc2Cl)=N/C1=C\c1cccs1 | 0 | 136 | 
COc1ccc(NC(=S)N(CCCN2CCOCC2)Cc2cccnc2)cc1 | 1.4 | 98.6 | 
Cn1c(=O)c2c(nc(Oc3ccc(-n4cnnn4)cc3)n2C)n(C)c1=O | 0 | 155 | 
Cc1ccc(C2NC(C(=O)O)CS2)cc1 (stereo not drawn) | 85.7 | 14.3 | 
CSC1=NSC2=NC(=O)/C(=C\c3ccc(O)cc3)C(=N)N12 | 27.3 | 72.7 | 
O=C(O)C1CSC(c2ccc([N+](=O)[O-])cc2)N1 (stereo not drawn) | 0 | 119 | 
Cc1ccn2c(Nc3ccc(F)cc3)c(-c3ccccn3)nc2c1 | 0 | 162 | 
O=C(O)CCCCCN1C(=O)/C(=C/c2c[nH]c3ccccc23)SC1=S | 0 | 126 | 
